The text below walks through data of publication PMC12078793 (Nature Communications, 2025).

Series [1] in a line: Blood PTH analog concentrations. Particulars: female, CD-1, mouse, serum, sc, 10 nmol/kg. The series is classed as in vivo.
Series [2] addresses bovine serum albumin (bovine) (UniProt P02769). In words: BLI. (BLI is a label-free optical method that tracks binding on a fibre tip over time.)
The target in another series is T1, pHL2-hPTH1R (Homo sapiens, UniProt Q03431).
T1 sequence (Q03431 106-593 limits assumed): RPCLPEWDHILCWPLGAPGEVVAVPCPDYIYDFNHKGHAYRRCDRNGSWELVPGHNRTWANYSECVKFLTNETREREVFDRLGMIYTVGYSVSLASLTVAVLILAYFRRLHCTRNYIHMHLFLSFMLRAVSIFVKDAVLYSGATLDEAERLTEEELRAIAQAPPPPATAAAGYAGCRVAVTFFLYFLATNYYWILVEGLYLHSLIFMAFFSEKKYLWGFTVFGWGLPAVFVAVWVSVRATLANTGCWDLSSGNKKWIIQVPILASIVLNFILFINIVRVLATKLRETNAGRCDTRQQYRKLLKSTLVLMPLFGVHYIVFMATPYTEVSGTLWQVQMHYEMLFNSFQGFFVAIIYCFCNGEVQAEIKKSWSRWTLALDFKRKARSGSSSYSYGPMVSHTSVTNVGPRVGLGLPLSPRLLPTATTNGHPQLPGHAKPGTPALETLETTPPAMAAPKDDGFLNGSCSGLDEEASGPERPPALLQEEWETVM
In words: Receptor internalization in GPG-10 cells. The series is classed as cell-based. The note with it: 1x10-8 to 1x10-5 M, fluorescence ratio 485/405, n = 3. The essentials: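 Assay used HEK293 cells stably expressing glosensor plus hPTH1R with pHluorin2 inserted in the ECD E2 region. Confluent monolayers were rinsed with HBSS (0.1% BSA, 10 mM HEPES, pH 7.4), and baseline was recorded for 10 min: 535 nm emission with alternating 485/405 nm excitation at 1-min cycles. Ligand was then added and reading continued for 90 min. The AUC of the 485/405 ratio vs time was taken at each concentration.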

Some results are limits rather than exact numbers.

bovine serum albumin (bovine), sequence (P02769 25-607): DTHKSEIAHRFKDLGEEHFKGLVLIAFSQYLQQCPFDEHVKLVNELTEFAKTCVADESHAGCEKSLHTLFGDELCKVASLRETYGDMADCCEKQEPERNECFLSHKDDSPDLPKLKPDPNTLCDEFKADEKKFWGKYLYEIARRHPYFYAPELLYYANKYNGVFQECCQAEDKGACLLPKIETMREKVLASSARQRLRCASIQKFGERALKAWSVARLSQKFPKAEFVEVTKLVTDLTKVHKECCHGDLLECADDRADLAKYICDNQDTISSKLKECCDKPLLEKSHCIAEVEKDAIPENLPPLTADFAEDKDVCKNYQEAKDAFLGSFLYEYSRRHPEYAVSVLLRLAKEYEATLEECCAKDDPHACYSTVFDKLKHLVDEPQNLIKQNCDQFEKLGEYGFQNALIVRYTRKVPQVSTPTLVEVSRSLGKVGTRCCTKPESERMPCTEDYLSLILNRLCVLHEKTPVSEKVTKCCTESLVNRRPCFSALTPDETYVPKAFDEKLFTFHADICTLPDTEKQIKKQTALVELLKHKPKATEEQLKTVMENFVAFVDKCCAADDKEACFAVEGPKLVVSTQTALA

In the case of `CC[C@H](C)[C@H](NC(=O)[C@H](CCC(=O)O)NC(=O)[C@H](CO)NC(=O)[C@@H](NC(=O)[C@@H](N)CO)C(C)C)C(=O)N[C@@H](CCC(N)=O)C(=O)N[C@@H](CC(C)C)C(=O)N[C@@H](CCSC)C(=O)N[C@@H](Cc1cnc[nH]1)C(=O)N[C@@H](CC(N)=O)C(=O)N[C@@H](CC(C)C)C(=O)NCC(=O)N[C@@H](CCCCN)C(=O)N[C@@H](Cc1cnc[nH]1)C(=O)N[C@@H](CC(C)C)C(=O)N[C@@H](CC(N)=O)C(=O)N[C@@H](CO)C(=O)N[C@@H](CCSC)C(=O)N[C@@H](CCC(=O)O)C(=O)N[C@@H](CCCNC(=N)N)C(=O)N[C@H](C(=O)N[C@@H](CCC(=O)O)C(=O)N[C@@H](Cc1c[nH]c2ccccc12)C(=O)N[C@@H](CC(C)C)C(=O)N[C@@H](CCCNC(=N)N)C(=O)N[C@@H](CCCCN)C(=O)N[C@@H](CCCCN)C(=O)N[C@@H](CC(C)C)C(=O)N[C@@H](CCC(N)=O)C(=O)N[C@@H](CC(=O)O)C(=O)N[C@H](C(=O)N[C@@H](Cc1cnc[nH]1)C(=O)N[C@@H](CC(N)=O)C(=O)N[C@@H](Cc1ccccc1)C(N)=O)C(C)C)C(C)C` [PTH(1-34)], the half-life in series [1] is 18 min.

With Palm-M-PTH(1-14) (peptide), the fold lower estimated KD than the non-lipidated counterpart M-PTH(1-14) in series [2] was more than 3 fold.

Consider L11,dW12,W23,Y36-PTHrP(7-36), for which, at pHL2-hPTH1R, the “PHL2-PTH1R internalization into acidic compartments” value is “did not induce internalization”.

As a reminder, the half-life is the time in which the quantity being followed falls by half. A low value points to fast loss.
